According to ChEMBL document CHEMBL1126324, “Cardiotonic agents. 7. Prodrug derivatives of 4-ethyl-1,3-dihydro- 5-[4-(2-methyl-1H-imidazol-1-yl)benzoyl]-2H-imidazol-2-one” (J Med Chem, 1992):
Converted amounts (≈) assume the structure as drawn.

What was measured:
Canis familiaris = species on record: Canis familiaris; assay: Half life time was observed by 50% conversion to compound 1 in dog plasma; format: ADME, Canis lupus familiaris; settings: in vitro
How it was run: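 Prodrug with internal standard diluted 1:100 from stock in 0.05 M NaH2PO4/0.1% H3PO4 into fasted canine plasma, held at 37 °C. Conversion to parent followed by HPLC; half-life of drug consumed.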

Mustela putorius furo = species on record: Mustela putorius furo; assay: Increased contractile force of ferret papillary muscle; format: functional, Muscle tissue
How it was run: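 Isolated ferret papillary muscle, 30-min preincubation with compound; value is the concentration (μM) giving a 20% increase in contractile force. Mean of at least two determinations, with and without 1 μM propranolol co-administration.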

[1] = Half life time was observed by 50% conversion to compound 1 at pH 1.5; format: ADME
How it was run: (§1)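 Aliquots taken at set intervals; prodrug, parent and internal standard quantified by reversed-phase HPLC with UV detection (alkyl phenyl column, 50 °C, phosphate/CH3CN gradient). t1/2 of drug consumed; mean of at least two determinations.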

[2] = Solubility was measured in pH 7.4 phosphate buffer; format: physicochemical
How it was run: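 Solubility in pH 7.4 phosphate buffer, quantified by HPLC.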

[3] = Half life time was observed by 50% conversion to compound 1 at pH 7.4; format: ADME; how it was run: as §1
[4] = Partition coefficient was determined in an octanol/ pH 7.4 phosphate buffer system.; format: physicochemical; settings: octanol/water
[5] = Inhibition of c-AMP phosphodiesterase

Row | SMILES | T1/2 (Canis familiaris) [h] | C20 (Mustela putorius furo) [µM] | T1/2 [1] [h] | solubility [2] [µM] | T1/2 [3] [h] | Partition coefficient [4] | IC50 [5] [µM]
1 | CCc1nc(O)n(C(C)=O)c1C(=O)c1ccc(-n2ccnc2C)cc1 | 0.5 | 0.2 | 21 | 40 (≈ 13.5 µg/mL) | 8 | 26 | –
2 | CCc1nc(O)n(C(=O)Cc2ccccc2)c1C(=O)c1ccc(-n2ccnc2C)cc1 | – | 0.2 | 39 | 25 (≈ 10.4 µg/mL) | 1.5 | – | –
3 | CCc1nc(O)n(Cc2ccccc2)c1C(=O)c1ccc(-n2ccnc2C)cc1 | – | 13 | – | – | – | – | –
4 | CCc1nc(O)n(C(=O)C(C)C)c1C(=O)c1ccc(-n2ccnc2C)cc1 | 0.783 | 0.3 | 132 | 10 (≈ 3.66 µg/mL) | 8 | > 200 | –
5 | CCc1[nH]c(O)nc1C(=O)c1ccc(-n2ccnc2C)cc1 | – | 0.5 | – | 44 (≈ 13 µg/mL) | – | 7 | –
6 | CCC(=O)n1c(O)nc(CC)c1C(=O)c1ccc(-n2ccnc2C)cc1 | 0.5 | 0.3 | 17 | 30 (≈ 10.6 µg/mL) | 6 | 52 | –
7 | CCc1nc(O)n(C(=O)c2ccccc2)c1C(=O)c1ccc(-n2ccnc2C)cc1 | 0.633 | 0.2 | 263 | 23 (≈ 9.21 µg/mL) | 25 | 92 | 157
